Reference: ChEMBL document CHEMBL5724801, “EUbOPEN Chemogenomics Library - Multiplex” (2024)
Several values for one entry are separate records, joined by “and”; a condition that tells them apart may be missing. Equal values may be shown once.

System: Fibroblast
Assay: Multiplex assay against human fibroblast
Format: toxicity, cell-based
Summary of the method: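 At seeding, live cells were stained with Hoechst33342, BioTracker Green Microtubule Cytoskeleton Dye, MitoTracker Red and Annexin V Alexa Fluor 680. After compound addition they were imaged on a CQ1 microscope at 37°C and 5% CO2, and CellPathfinder machine-learning gating sorted them into Hoechst high-intensity objects or normal cells, with normal cells further split into healthy, pyknosed or fragmented nuclei and pyknosed cells into mitotic or apoptotic. Tubulin, mitochondrial-mass and membrane-permeability phenotypes are given as per cents of cells with healthy nuclei.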

[1] = 12 h, 1 µM, compound concentration 1 uM
[2] = 12 h, 10 µM, compound concentration 10 uM
[3] = 24 h, 1 µM, compound concentration 1 uM
[4] = 24 h, 10 µM, compound concentration 10 uM
[5] = 48 h, 1 µM, compound concentration 1 uM
[6] = 48 h, 10 µM, compound concentration 10 uM

Cl.N=C(N)NC(=O)Cc1c(Cl)cccc1Cl [GUANFACINE HYDROCHLORIDE]
Population Apoptotic (%) [1]: 44% and 28%
Population Fragmented Nuclei (%) [1]: 20% and 23%
Population Healthy Nuclei (%) [1]: 62% and 45%
Population Hoechst High Intensity Objects (%) [1]: 2%
Population Membrane Permeable-Phenotype (%) [1]: 0% and 3%
Population Mitochondria Different-Phenotype (%) [1]: 4% and 7%
Population Mitotic Cells (%) [1]: 55% and 71%
Population Normal (%) [1]: 97%
Population Pyknosed Nuclei (%) [1]: 16% and 31%
Population Tubulin-Different-Phenotype (%) [1]: 32% and 46%
Total Cell Count [1]: 167 and 149
Population Apoptotic (%) [2]: 66% and 35%
Population Fragmented Nuclei (%) [2]: 16% and 22%
Population Healthy Nuclei (%) [2]: 68% and 47%
Population Hoechst High Intensity Objects (%) [2]: 0% and 10%
Population Membrane Permeable-Phenotype (%) [2]: 1% and 5%
Population Mitochondria Different-Phenotype (%) [2]: 5%
Population Mitotic Cells (%) [2]: 33% and 64%
Population Normal (%) [2]: 99% and 89%
Population Pyknosed Nuclei (%) [2]: 15% and 29%
Population Tubulin-Different-Phenotype (%) [2]: 24% and 46%
Total Cell Count [2]: 139 and 127
Population Apoptotic (%) [3]: 58% and 45%
Population Fragmented Nuclei (%) [3]: 22% and 23%
Population Healthy Nuclei (%) [3]: 62% and 46%
Population Hoechst High Intensity Objects (%) [3]: 1% and 6%
Population Membrane Permeable-Phenotype (%) [3]: 0% and 12%
Population Mitochondria Different-Phenotype (%) [3]: 5% and 8%
Population Mitotic Cells (%) [3]: 41% and 54%
Population Normal (%) [3]: 98% and 93%
Population Pyknosed Nuclei (%) [3]: 14% and 30%
Population Tubulin-Different-Phenotype (%) [3]: 26% and 50%
Total Cell Count [3]: 169 and 130
Population Apoptotic (%) [4]: 63% and 25%
Population Fragmented Nuclei (%) [4]: 17% and 26%
Population Healthy Nuclei (%) [4]: 68% and 55%
Population Hoechst High Intensity Objects (%) [4]: 1% and 4%
Population Membrane Permeable-Phenotype (%) [4]: 0% and 13%
Population Mitochondria Different-Phenotype (%) [4]: 4% and 3%
Population Mitotic Cells (%) [4]: 36% and 75%
Population Normal (%) [4]: 98% and 95%
Population Pyknosed Nuclei (%) [4]: 14% and 18%
Total Cell Count [4]: 137 and 114
Population Apoptotic (%) [5]: 61% and 50%
Population Fragmented Nuclei (%) [5]: 25% and 33%
Population Healthy Nuclei (%) [5]: 63% and 45%
Population Hoechst High Intensity Objects (%) [5]: 1% and 3%
Population Membrane Permeable-Phenotype (%) [5]: 0% and 4%
Population Mitochondria Different-Phenotype (%) [5]: 6% and 11%
Population Mitotic Cells (%) [5]: 38% and 50%
Population Normal (%) [5]: 98% and 96%
Population Pyknosed Nuclei (%) [5]: 11% and 21%
Population Tubulin-Different-Phenotype (%) [5]: 32% and 57%
Total Cell Count [5]: 162 and 145
Population Apoptotic (%) [6]: 66% and 45%
Population Fragmented Nuclei (%) [6]: 22% and 39%
Population Healthy Nuclei (%) [6]: 67% and 41%
Population Hoechst High Intensity Objects (%) [6]: 1% and 6%
Population Membrane Permeable-Phenotype (%) [6]: 1% and 8%
Population Mitochondria Different-Phenotype (%) [6]: 6% and 2%
Population Mitotic Cells (%) [6]: 33% and 54%
Population Normal (%) [6]: 98% and 93%
Population Pyknosed Nuclei (%) [6]: 10% and 19%
Population Tubulin-Different-Phenotype (%) [6]: 24% and 67%
Total Cell Count [6]: 142 and 120

Cc1ccc(/C(=C\CN2CCCC2)c2ccccn2)cc1 [TRIPROLIDINE]
Population Apoptotic (%) [1]: 52% and 41%
Population Fragmented Nuclei (%) [1]: 17% and 28%
Population Healthy Nuclei (%) [1]: 64% and 45%
Population Hoechst High Intensity Objects (%) [1]: 3% and 4%
Population Membrane Permeable-Phenotype (%) [1]: 0% and 1%
Population Mitochondria Different-Phenotype (%) [1]: 9%
Population Mitotic Cells (%) [1]: 47% and 58%
Population Normal (%) [1]: 96% and 95%
Population Pyknosed Nuclei (%) [1]: 18% and 25%
Population Tubulin-Different-Phenotype (%) [1]: 29% and 60%
Total Cell Count [1]: 119 and 127
Population Apoptotic (%) [2]: 57% and 50%
Population Fragmented Nuclei (%) [2]: 14% and 26%
Population Healthy Nuclei (%) [2]: 64% and 52%
Population Hoechst High Intensity Objects (%) [2]: 2%
Population Membrane Permeable-Phenotype (%) [2]: 0% and 9%
Population Mitochondria Different-Phenotype (%) [2]: 5% and 9%
Population Mitotic Cells (%) [2]: 42% and 50%
Population Normal (%) [2]: 97%
Population Pyknosed Nuclei (%) [2]: 20% and 21%
Population Tubulin-Different-Phenotype (%) [2]: 44% and 59%
Total Cell Count [2]: 139 and 141
Population Apoptotic (%) [3]: 43% and 46%
Population Fragmented Nuclei (%) [3]: 17% and 29%
Population Healthy Nuclei (%) [3]: 69% and 43%
Population Hoechst High Intensity Objects (%) [3]: 4% and 9%
Population Membrane Permeable-Phenotype (%) [3]: 1% and 6%
Population Mitochondria Different-Phenotype (%) [3]: 3% and 6%
Population Mitotic Cells (%) [3]: 56% and 53%
Population Normal (%) [3]: 95% and 90%
Population Pyknosed Nuclei (%) [3]: 13% and 27%
Population Tubulin-Different-Phenotype (%) [3]: 23% and 64%
Total Cell Count [3]: 128 and 121
Population Apoptotic (%) [4]: 47% and 58%
Population Fragmented Nuclei (%) [4]: 15% and 29%
Population Healthy Nuclei (%) [4]: 68% and 52%
Population Hoechst High Intensity Objects (%) [4]: 4% and 2%
Population Membrane Permeable-Phenotype (%) [4]: 0% and 6%
Population Mitochondria Different-Phenotype (%) [4]: 3% and 12%
Population Mitotic Cells (%) [4]: 52% and 41%
Population Normal (%) [4]: 95% and 97%
Population Pyknosed Nuclei (%) [4]: 15% and 17%
Population Tubulin-Different-Phenotype (%) [4]: 41% and 62%
Total Cell Count [4]: 142 and 141
Population Apoptotic (%) [5]: 54% and 52%
Population Fragmented Nuclei (%) [5]: 26% and 29%
Population Healthy Nuclei (%) [5]: 65% and 48%
Population Hoechst High Intensity Objects (%) [5]: 3% and 7%
Population Membrane Permeable-Phenotype (%) [5]: 1% and 7%
Population Mitochondria Different-Phenotype (%) [5]: 2% and 10%
Population Mitotic Cells (%) [5]: 45% and 48%
Population Normal (%) [5]: 96% and 92%
Population Pyknosed Nuclei (%) [5]: 8% and 21%
Population Tubulin-Different-Phenotype (%) [5]: 31% and 57%
Total Cell Count [5]: 135 and 124
Population Apoptotic (%) [6]: 38% and 42%
Population Fragmented Nuclei (%) [6]: 20% and 32%
Population Healthy Nuclei (%) [6]: 69% and 56%
Population Hoechst High Intensity Objects (%) [6]: 7% and 5%
Population Membrane Permeable-Phenotype (%) [6]: 1% and 5%
Population Mitochondria Different-Phenotype (%) [6]: 6% and 9%
Population Mitotic Cells (%) [6]: 61% and 57%
Population Normal (%) [6]: 92% and 94%
Population Pyknosed Nuclei (%) [6]: 9% and 10%
Population Tubulin-Different-Phenotype (%) [6]: 35% and 54%
Total Cell Count [6]: 142 and 140
